Screening results deposited in PubChem by The Scripps Research Institute Molecular Screening Center.
M1 PAM – positive allosteric modulators of human M1 muscarinic receptor; CHO-K1 hM1, Fluo-8 calcium fluorescence, ACh EC20; 0% = ACh EC20, 100% = maximal ACh; activation, % at 3 µM; 360,000 tested, 0.088% active; AID 588819; in the data active means activation above about 19%, passing the limit was not always enough
CHRM5 agonist – CHRM5 agonism in calcium assay; CHO-K1 hM5 cells, Fluo-8 calcium fluorescence; 0% DMSO wells, 100% maximal acetylcholine response; P08912; activation, % at 3 µM; 360,000 tested, 0.19% active;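 active means activation above the run's mean over test compounds plus 3 SD, cut at about 23% in these data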;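 further: signal is peak over basal fluorescence ratio across the kinetic read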
Target sequence (P08912 whole entry, looked up): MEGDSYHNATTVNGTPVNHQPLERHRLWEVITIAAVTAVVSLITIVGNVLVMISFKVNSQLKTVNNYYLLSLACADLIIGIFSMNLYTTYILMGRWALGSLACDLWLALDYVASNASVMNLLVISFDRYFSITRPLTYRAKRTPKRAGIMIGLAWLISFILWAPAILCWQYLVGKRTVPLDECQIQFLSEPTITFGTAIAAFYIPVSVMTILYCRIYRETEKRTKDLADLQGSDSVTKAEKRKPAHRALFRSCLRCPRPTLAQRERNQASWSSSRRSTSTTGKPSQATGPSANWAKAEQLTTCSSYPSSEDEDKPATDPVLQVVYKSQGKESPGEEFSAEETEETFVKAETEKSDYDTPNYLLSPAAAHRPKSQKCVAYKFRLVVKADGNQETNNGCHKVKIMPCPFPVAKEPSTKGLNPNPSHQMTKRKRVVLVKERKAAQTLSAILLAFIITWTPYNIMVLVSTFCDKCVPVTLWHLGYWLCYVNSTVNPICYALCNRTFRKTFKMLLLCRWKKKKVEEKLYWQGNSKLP
CHRM1 antagonist – human CHRM1 antagonism; P11229; CHO-K1 hM1, Fluo-8 calcium fluorescence, ACh EC80 antagonist; inhibition, % at 3 µM; 360,000 tested, 1.3% active; AID 588852;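 active means percent inhibition above its own plate's cutoff, namely the mean of that plate's compound wells plus 3 SD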;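 further: peak over basal fluorescence ratio during 140 s after agonist addition; 0% = ACh EC80 plus DMSO and 100% = DMSO alone without agonist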
M5 PAM – CHRM5 positive allosteric modulation. P08912. CHO-K1 hM5, Fluo-8 calcium, ACh EC20 PAM; 0% = ACh EC20, 100% = ACh EC100. activation, % at 3 µM. 360,000 tested, 0.3% active. AID 624038;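 active means activation above the run cutoff, the mean activation of all test compounds plus 3 SD, cut at about 18% in these data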
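Assay system: CHO-K1 hM5 cells / Incubation: Fluo-8 loading 80 min at 37 °C plus 30 min room temperature / Technique: Fluo-8 calcium dye fluorescence, kinetic read / Repeats: single replicate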
CHRM5 antagonist – antagonists of human muscarinic M5 receptor (CHRM5); P08912; CHO-hM5 cells, Fluo-8 calcium fluorescence, ACh EC80; inhibition, % at 3 µM; 360,000 tested, 0.59% active;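 active means inhibition above a per-plate cutoff, the mean of that plate's test compounds plus 3 SD, cut at about 27% in these data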;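 further: 0% = acetylcholine EC80 with DMSO and 100% = DMSO without agonist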
M1 ag – agonists of human M1 muscarinic receptor | P11229 | CHO-K1 hM1, Fluo-8 calcium fluorescence, agonist mode; 0% DMSO, 100% acetylcholine EC100 | activation, % at 3 µM | 360,000 tested, 0.33% active;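 active means activation above the run's mean compound activation plus 3 SD, cut at about 16% in these data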;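 further: peak over basal fluorescence ratio within a 140 s kinetic read after compound addition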
* = called active by the depositor; . = no result shown. Only some compounds are listed: those with a hit (about 2.2% of all), similar ones and a draw of the others.

SMILES | M1 PAM | CHRM5 agonist | CHRM1 antagonist | M5 PAM | CHRM5 antagonist | M1 ag
COC(=O)c1ccc(Cl)cc1NC(=O)/C=C/c1ccc(C)o1 | 10.6 | -0.3 | -7.5 | 20.0* | 15.8 | -6.5
Cc1nc2nc(SCC(=O)NCCCN3CCCC(C)C3)nn2c(C)c1Cc1ccccc1Cl (stereo unspecified) | -23.8 | -10.2 | 63.2* | -16.5 | 19.6 | 1.4
Cc1nc2ccc(Br)cn2c1C(=O)N/N=C\c1ccccc1Cl | 16.1 | 4.5 | -19.4 | 17.8 | -13.7 | -0.7
Cc1ccc(N2C(=O)CS(=O)C(c3ccccc3)C2=O)cc1C (stereo unspecified) | -11.1 | -2.4 | 4.8 | -8.9 | 28.3* | -3.8
COc1cc(NC(C)CCCN)c2ncccc2c1Oc1ccccc1 (stereo unspecified) | 7.0 | -0.3 | -5.4 | 25.1* | 22.3 | -2.5
Cc1c(Cl)ccc2c1NC(=O)[C@]21N[C@@H](Cc2ccccc2)[C@H]2C(=O)N(c3ccc(F)cc3)C(=O)[C@H]21 | 1.1 | 23.0 | 11.5 | 0.7 | 18.6 | 17.2*
COC(=O)c1ccc(C23CC4(C2)[C@H](CN(CC2CCCCC2)[C@@H]4c2ccccc2)C3c2ccc(Cl)nc2)cc1 (stereo partly specified) | 21.2 | 0.7 | -2.0 | 9.6 | 8.9 | 1.8
Nc1ccc2nc(CCc3ccccc3)[nH]c2c1 | -7.5 | -1.7 | 6.5 | -6.3 | 5.3 | -8.8
CCOC(=O)CC1C(=O)NCCN1C(=O)c1ccc(C)cc1 (stereo unspecified) | 5.6 | -1.6 | -7.3 | -2.5 | 7.7 | -3.8
CCOC(=O)CCc1nn(C)c(=O)c2ccccc12 | 6.8 | -2.8 | -5.8 | -13.8 | 66.6* | -6.8
O=C(NC(NC(=S)Nc1ccc(Cl)cc1)C(Cl)(Cl)Cl)c1ccco1 (stereo unspecified) | -8.3 | 8.5 | 6.7 | -16.2 | 19.7 | -1.2
CCOCCCNC(=O)Cn1nc(Cc2ccncc2)c2ccccc2c1=O | 12.4 | -2.8 | -16.0 | 0.0 | -1.7 | -3.9
CC(=O)Cc1nsc(NC(=O)c2ccc(-c3cccc(Cl)c3)o2)n1 | 9.5 | 1.6 | -11.4 | 1.3 | 3.2 | -2.3
CS(=O)(=O)N1CCN(C(=O)C2c3ccccc3Oc3ccccc32)CC1 | -21.6 | -7.2 | 46.9* | -11.6 | -0.5 | -8.7
CN(C)C(CNC(=O)c1ccc(C2SCCS2)cc1)c1ccccc1 (stereo unspecified) | -27.4 | -7.8 | 37.6* | -14.0 | 11.4 | -12.7
CC(C)NC(=O)N1CCN(c2ccncc2S(=O)(=O)N2CCOCC2)CC1 | -5.1 | -6.5 | -13.9 | 1.2 | 1.9 | -1.3
CCOc1ccc(-c2csc(NNC3=NCCCCC3)n2)cc1 | -3.3 | -0.7 | 8.6 | 3.4 | 2.8 | -11.9
COc1ccc(C2/C=C\CN(C(=O)C3CCCC3)CC(=O)N2Cc2ccc(F)cc2)cc1 (stereo unspecified) | 31.6* | 1.2 | -22.4 | 0.0 | 8.9 | 4.0
CCCOc1ccc(/C=N/NC(=O)c2ccc3c(c2)OCO3)c(OCCC)c1 | 32.5* | -2.4 | -27.7 | 7.8 | 1.2 | 3.7
O=C(C1=C(O)C(=O)N(CCOCCO)C1c1cccc([N+](=O)[O-])c1)c1cccs1 (stereo unspecified) | 11.4 | 5.4 | -8.4 | 21.8* | -11.6 | -0.4
CN1CCN(c2ccc(NC(=O)c3cccc(OCc4ccccc4)c3)cc2)CC1 | -22.7 | -6.5 | -17.0 | -16.5 | 9.7 | -9.7
CCOC(=O)c1sc(=S)n(-c2ccccc2Cl)c1C | -26.6 | -18.1 | 52.0* | -26.7 | -9.4 | -7.1
O=C(C[n+]1ccccc1)c1ccc(NC(=O)c2ccccc2)cc1 | 1.8 | -3.9 | 2.4 | 0.3 | -1.1 | -9.3
Nc1ccccc1SC1CC(=O)N(c2ccc(Cl)c(Cl)c2)C1=O (stereo unspecified) | -18.7 | 3.1 | 34.4 | -14.6 | 27.8* | 0.3
O=C(c1ccc(F)cc1)N1CCN2C(=O)c3ccccc3C12c1ccc(Cl)cc1 (stereo unspecified) | 1.8 | -11.0 | 3.8 | -17.9 | 47.1* | -6.9
CC(=O)c1ccc(OC2(C)CCN(CCOc3ccc(C)cc3)C2)cc1 (stereo unspecified) | 10.3 | -2.9 | -17.6 | -7.4 | 4.9 | -8.1
Cc1cc(C)c2c(=O)n(CC(=O)N3CCC(N4CCCCC4)CC3)sc2n1 | 4.3 | 0.8 | -14.5 | -3.8 | 1.1 | 14.2
C=CCn1c(SCC(=O)N(CCOC)c2c(N)n(CC(C)C)c(=O)[nH]c2=O)nc2ccccc21 | 7.1 | -3.1 | 2.2 | 0.8 | 3.8 | -0.7
CCC(=O)N1CCc2cc(S(=O)(=O)CCC(=O)Nc3ccc(C)cn3)ccc21 | 4.8 | -1.0 | 0.6 | -0.3 | 6.6 | -5.4
CCCN(CCC)C(=S)NC(=O)c1ccc(-c2ccccc2)cc1 | 2.8 | -5.0 | -8.7 | -2.8 | -2.0 | -4.5
